{"source": "ChEMBL document CHEMBL4052637", "about": "“Discovery and Characterization of R/S-N-3-Cyanophenyl-N'-(6-tert-butoxycarbonylamino-3,4-dihydro-2,2-dimethyl-2H-1-benzopyran-4-yl)urea, a New Histone Deacetylase Class III Inhibitor Exerting Antiproliferative Activity against Cancer Cell Lines” (J Med Chem, 2017)", "key": {"[1]": {"experiment": "Induction of apoptosis in human U373 cells at 10 uM after 72 hrs by TUNEL method relative to control", "assay_type": "functional, U-373MG ATCC"}, "[2]": {"system": "OVCAR-8", "experiment": "Growth inhibition of human OVCAR8 cells after 48 hrs by SRB assay", "assay_type": "functional", "conditions": "OVCAR-8, 48 h"}, "[3]": {"molecular_target": "T1, NAD-dependent protein deacetylase sirtuin-1 (Homo sapiens) (UniProt Q96EB6)", "T1 sequence (whole entry)": "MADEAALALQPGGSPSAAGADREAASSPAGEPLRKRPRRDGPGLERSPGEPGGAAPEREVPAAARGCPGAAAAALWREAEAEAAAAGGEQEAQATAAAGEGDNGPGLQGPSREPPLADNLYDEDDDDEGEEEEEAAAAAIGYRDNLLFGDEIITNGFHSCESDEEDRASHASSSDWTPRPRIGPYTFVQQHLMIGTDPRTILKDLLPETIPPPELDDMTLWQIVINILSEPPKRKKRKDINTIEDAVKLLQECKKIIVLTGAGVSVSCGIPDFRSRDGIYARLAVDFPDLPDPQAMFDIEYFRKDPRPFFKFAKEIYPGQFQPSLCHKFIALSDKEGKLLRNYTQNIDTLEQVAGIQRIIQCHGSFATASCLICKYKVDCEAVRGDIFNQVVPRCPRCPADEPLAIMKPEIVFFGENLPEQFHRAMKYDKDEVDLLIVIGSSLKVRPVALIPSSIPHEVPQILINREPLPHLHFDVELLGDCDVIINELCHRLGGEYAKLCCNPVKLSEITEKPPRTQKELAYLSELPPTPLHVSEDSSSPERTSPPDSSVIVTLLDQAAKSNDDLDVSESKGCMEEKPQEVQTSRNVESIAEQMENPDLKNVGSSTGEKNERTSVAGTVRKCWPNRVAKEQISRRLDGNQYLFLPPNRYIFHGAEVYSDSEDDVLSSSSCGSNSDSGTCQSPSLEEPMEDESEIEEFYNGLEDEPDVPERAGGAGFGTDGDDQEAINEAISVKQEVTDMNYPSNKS", "experiment": "Inhibition of SIRT1 in human U373 cells assessed as increase of histone H4 acetylation at 1 uM after 8 hrs by Western blotting method relative to control", "assay_type": "cell-based"}, "[4]": {"system": "U-373MG ATCC", "experiment": "Antitumor activity against CM-Dil fluorescent dye labeled human U373 cells xenografted in zebrafish embryo at 5 to 10 uM preincubated with tumor for 30 to 36 hrs followed by tumor implantation in zebra fish yolk sac measured after 72 hrs by fluorescence microscopy", "assay_type": "functional, cell-based", "summary_of_the_method": "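Cells were pretreated in vitro at 5 or 10 μM for 30 or 36 h and labeled with CM-DiI 2 h before injection. Then 100–200 cells were injected into the yolk sac of wild-type zebrafish 48 h post-fertilization, anesthetized in 0.02% tricaine. Embryos were kept 72 h at 28.5 °C in Danieau solution with 0.003% phenylthiourea, and fluorescence was quantified in eight fish per condition.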"}, "[5]": {"system": "KM12", "experiment": "Growth inhibition of human KM12 cells after 48 hrs by SRB assay", "assay_type": "functional", "conditions": "KM12, 48 h"}, "[6]": {"system": "OVCAR-3", "experiment": "Growth inhibition of human OVCAR3 cells after 48 hrs by SRB assay", "assay_type": "functional", "conditions": "OVCAR-3, 48 h"}, "[7]": {"system": "HOP-92", "experiment": "Growth inhibition of human HOP92 cells after 48 hrs by SRB assay", "assay_type": "functional", "conditions": "HOP-92, 48 h"}, "[8]": {"system": "HL-60(TB)", "experiment": "Growth inhibition of human HL-60(TB) cells after 48 hrs by SRB assay", "assay_type": "functional", "conditions": "HL-60, 48 h"}, "[9]": {"system": "NCI-H23", "experiment": "Growth inhibition of human NCI-H23 cells after 48 hrs by SRB assay", "assay_type": "functional", "conditions": "NCI-H23, 48 h"}, "[10]": {"molecular_target": "T2, NAD-dependent protein deacetylase sirtuin-2 (Homo sapiens) (UniProt Q8IXJ6)", "T2 sequence (whole entry)": "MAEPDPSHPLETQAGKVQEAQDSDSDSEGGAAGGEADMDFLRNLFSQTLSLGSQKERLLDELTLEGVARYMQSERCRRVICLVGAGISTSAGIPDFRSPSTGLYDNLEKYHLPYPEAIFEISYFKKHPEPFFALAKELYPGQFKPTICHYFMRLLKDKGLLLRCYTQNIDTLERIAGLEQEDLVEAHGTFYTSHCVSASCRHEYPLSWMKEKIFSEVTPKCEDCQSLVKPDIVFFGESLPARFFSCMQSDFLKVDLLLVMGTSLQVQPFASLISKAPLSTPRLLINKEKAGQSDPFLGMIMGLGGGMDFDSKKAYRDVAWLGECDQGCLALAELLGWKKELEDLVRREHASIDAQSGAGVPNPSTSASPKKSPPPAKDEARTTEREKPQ", "experiment": "Inhibition of SIRT2 in human Hs683 cells assessed as increase of alpha-tubulin acetylation after 8 hrs by Western blotting method", "assay_type": "cell-based"}, "[11]": {"system": "SF-268", "experiment": "Growth inhibition of human SF268 cells after 48 hrs by SRB assay", "assay_type": "functional", "conditions": "SF-268, 48 h"}, "[12]": {"system": "Hs 683", "experiment": "Potency index, ratio of AGK2 IC50 to test compound IC50 for human Hs683 cells", "assay_type": "functional"}, "[13]": {"system": "NCI-H322M", "experiment": "Growth inhibition of human NCI-H322M cells after 48 hrs by SRB assay", "assay_type": "functional"}, "[14]": {"system": "SK-MEL-2", "experiment": "Growth inhibition of human SK-MEL-2 cells after 48 hrs by SRB assay", "assay_type": "functional", "conditions": "SK-MEL-2, 48 h"}, "[15]": {"system": "786-0", "experiment": "Growth inhibition of human 786-0 cells after 48 hrs by SRB assay", "assay_type": "functional", "conditions": "786-0, 48 h"}, "[16]": {"molecular_target": "T3, NAD-dependent protein deacetylase sirtuin-1 (Homo sapiens, UniProt Q96EB6)", "T3 sequence (Q96EB6 whole entry)": "T1 sequence (whole entry)", "experiment": "Inhibition of N-terminal His-tagged recombinant human SIRT-1 expressed in Escherichia coli using Fluor-de-Lys-SIRT1 as substrate after 15 mins by fluorescence assay"}, "[17]": {"experiment": "Induction of senescence in human U373 cells at 5 uM after 6 days by beta-galactosidase assay relative to control", "assay_type": "functional, U-373MG ATCC", "summary_of_the_method": "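Cells were kept 6 days in medium containing 5 μM compound or DMSO vehicle, then stained for senescence-associated β-galactosidase activity. Blue-stained cells were counted and expressed as a percentage of total cells counted. Two independent experiments.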"}, "[18]": {"system": "U-373MG ATCC", "experiment": "Cell cycle arrest in human U373 cells assessed as accumulation at sub-G1 phase at IC50 for MTT assay after 24 to 48 hrs by propidium iodide staining-based flow cytometry", "assay_type": "functional", "summary_of_the_method": "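Cells were exposed to compound at the IC50 for each line from the 72 h MTT assay, or to a reference HDAC inhibitor at 2 μM. Cell cycle distribution was analyzed after 24 and 48 h. Results are mean ± SD of three independent experiments, with p values against control cells.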"}, "[19]": {"system": "Hs 683", "experiment": "Potency index, ratio of sirtinol IC50 to test compound IC50 for human Hs683 cells", "assay_type": "functional"}, "[20]": {"experiment": "Cytostatic activity against human U373 cells at 10 uM after 72 hrs by quantitative videomicroscopy relative to control", "assay_type": "functional, U-373MG ATCC", "summary_of_the_method": "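Cells were grown in 25 cm2 flasks, and phase-contrast images were recorded every 4 min over 72 h, in triplicate. Global growth is cell count on the last image divided by cell count on the first, at 24, 48 and 72 h. The GGR index is treated GG divided by control GG.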"}, "[21]": {"system": "COLO 205", "experiment": "Growth inhibition of human COLO205 cells after 48 hrs by SRB assay", "assay_type": "functional", "conditions": "COLO 205, 48 h"}, "[22]": {"molecular_target": "T1, NAD-dependent protein deacetylase sirtuin-1 (Homo sapiens)", "experiment": "Inhibition of SIRT1 in human Hs683 cells assessed as increase of histone H4 acetylation at 10 uM after 8 hrs by Western blotting method relative to control", "assay_type": "cell-based"}}, "note": "The source made the active and inactive calls. No cut-off for these calls is given here."}
{"compound": "CC(C)(C)OC(=O)Nc1ccc2c(c1)C(NC(=O)Nc1cccc(C#N)c1)CC(C)(C)O2", "note": "(configuration not stated)", "values": [{"measurement": "Activity", "setting": "[1]", "result": "<10", "unit": "%"}, {"measurement": "GI50", "setting": "[2]", "result": 3.16, "unit": "µM"}, {"measurement": "fold change (FC)", "setting": "[3]", "result": 1.1}, {"measurement": "Activity", "setting": "[4]", "result": "Active"}, {"measurement": "GI50", "setting": "[5]", "result": 4.07, "unit": "µM"}, {"measurement": "GI50", "setting": "[6]", "result": 2.29, "unit": "µM"}, {"measurement": "GI50", "setting": "[7]", "result": 0.776, "unit": "µM"}, {"measurement": "GI50", "setting": "[8]", "result": 2.57, "unit": "µM"}, {"measurement": "GI50", "setting": "[9]", "result": 1.12, "unit": "µM"}, {"measurement": "inhibition", "setting": "[10]", "result": "Dose-dependent effect"}, {"measurement": "GI50", "setting": "[11]", "result": 5.01, "unit": "µM"}, {"measurement": "Ratio IC50", "setting": "[12]", "result": "6 - 14"}, {"measurement": "GI50", "setting": "[13]", "result": 21.9, "unit": "µM"}, {"measurement": "GI50", "setting": "[14]", "result": 5.37, "unit": "µM"}, {"measurement": "GI50", "setting": "[15]", "result": 7.59, "unit": "µM"}, {"measurement": "IC50", "setting": "[16]", "result": 6.2, "unit": "µM"}, {"measurement": "Activity", "setting": "[17]", "result": 18.2, "unit": "%"}, {"measurement": "Activity", "setting": "[18]", "result": "inactive"}, {"measurement": "Ratio IC50", "setting": "[19]", "result": 6}, {"measurement": "Activity", "setting": "[20]", "result": 70, "unit": "%"}, {"measurement": "GI50", "setting": "[21]", "result": 3.55, "unit": "µM"}, {"measurement": "fold change (FC)", "setting": "[22]", "result": 12}]}
